Assay results gathered from unrelated publications.
Lines come from different studies, so protocols differ.
Target: Receptor tyrosine-protein kinase erbB-3 (ERBB3, Homo sapiens, UniProt P21860)

| SMILES | test | conditions | remaining binding [%] |
| --- | --- | --- | --- |
| c1cnn2ncc(-c3ccnc(N4CCC45COC5)n3)c2c1 | binding | 1 µM | 86 |
| Cc1c(C(=O)O)cc(-c2ccc(C3CCNCC3)cc2)c2ccc(-c3ccc(C(F)(F)F)cc3)cc12 | binding, competition with immobilised ligand | 1 µM | 86 |
| N[C@H]1CCN(c2nccc(-c3cnn4ncccc34)n2)C1 | binding | 1 µM | 97 |
| FC(F)(F)Oc1cccc(-c2cnc3ccc(-c4ccncc4)nn23)c1 | cell-free assay, competition with immobilised ligand | 5 µM | 19 |
| COc1cnc(Nc2cccc(S(N)(=O)=O)c2)nc1N1CCN(c2ccccc2)CC1 | binding, competition with immobilised ligand | 1 µM | 88 |
| Cc1cnc(Nc2ccc(C(=O)N3CCC(N4CCCC4)CC3)cc2)nc1-c1cc2ccccc2s1 | binding, competition with immobilised ligand | 1 µM | 89 |
| C[C@@H]1CCN(c2nccc(-c3cnn4ncccc34)n2)C1 | binding | 1 µM | 100 |
| CCN1CCN(Cc2ccc(C(=O)Nc3ccc(C)c(Oc4ccc5c(c4)CC(=O)N5)c3)cc2C(F)(F)F)CC1 | binding, competition with immobilised ligand | 1 µM | 100 |
| O=C(NCCCN1CCOCC1)c1ccc(Nc2nccc(-c3cc4ccccc4s3)n2)cc1 | binding, competition with immobilised ligand | 1 µM | 86 |
| COc1ccc2c(c1)O[C@H](c1ccc(OC)c(OC)c1)C[C@@H]2NC(=O)C1(c2ccc3c(c2)OC(F)(F)O3)CC1 | cell-free assay, competition with immobilised ligand | 1 µM | 92 |
| O=C(c1ccc(Nc2ncc(Cl)c(-c3ccc(Cl)s3)n2)cc1)N1CCC(N2CCCC2)CC1 | binding, competition with immobilised ligand | 1 µM | 100 |
| C=CC(=O)N1CCC(C(=O)NCC(=O)N2CCN(c3nc(-c4cnc(N)nc4C(F)F)nc(N4CCOCC4)n3)CC2)CC1 | binding, competition with immobilised ligand | 1 µM | 84 |
| CCOC(=O)c1cc2cc(-c3cc(C(=O)NCc4ccc(C(=O)O)cc4)nn3C)ccc2[nH]1 | cell-free assay, competition with immobilised ligand | 0.1 µM | 81 |
| CC1CCCN1c1nccc(-c2cnn3ncccc23)n1 (stereo not shown) | binding | 1 µM | 100 |
| CC(=O)N1CCC(c2ccc(C(=O)NC(=N)N)cc2C(F)(F)F)CC1 | cell-free assay, competition with immobilised ligand | 1 µM | 98 |
| CN(CCCC(F)(F)F)c1nccc(-c2cnn3ncccc23)n1 | binding | 1 µM | 100 |
| O=C(NCC1CCOCC1)c1n[nH]cc1NC(=O)c1c(F)cccc1F | binding, competition with immobilised ligand | 1 µM | 73 |
| CNC(=O)[C@@H]1CC[C@@H](n2c(-c3ccc4cnccc4c3)nc3ccc(C(=O)NCc4cccc(C(N)=O)c4)cc32)C1 | binding, competition with immobilised ligand | 1 µM | 100 |
| O=C(Nc1ccc(Oc2ccc(F)cc2)cc1)N1CCc2ncccc2[C@H]1c1ccc(F)cc1 | cell-free assay, competition with immobilised ligand | 1 µM | 100 |
| CN(C)c1nccc(-c2cnn3ncccc23)n1 | binding | 1 µM | 87 |
| CC(C)(O)c1cncc(-c2nc3ccc(F)cc3n2C2CC2)c1 | cell-free assay, competition with immobilised ligand | 1 µM | 80 |
| COc1ncc2cc3ccccc3nc2c1C#N | cell-free assay, competition with immobilised ligand | 5 µM | 76 |
